TRPC6 act: mouse TRPC6 channel activation | Q61143 | HEK293-TRPC6 membrane potential dye fluorescence; active compounds read high | B-score at 10 µM | actives 0.13% (n = 310,000);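 active = B-score of the integrated fluorescence ratio above library mean plus 3 SD, and starting fluorescence ratio within library mean plus 5 SD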;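 note: higher score means more depolarization so channel activation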
Target sequence (Q61143 whole entry, looked up): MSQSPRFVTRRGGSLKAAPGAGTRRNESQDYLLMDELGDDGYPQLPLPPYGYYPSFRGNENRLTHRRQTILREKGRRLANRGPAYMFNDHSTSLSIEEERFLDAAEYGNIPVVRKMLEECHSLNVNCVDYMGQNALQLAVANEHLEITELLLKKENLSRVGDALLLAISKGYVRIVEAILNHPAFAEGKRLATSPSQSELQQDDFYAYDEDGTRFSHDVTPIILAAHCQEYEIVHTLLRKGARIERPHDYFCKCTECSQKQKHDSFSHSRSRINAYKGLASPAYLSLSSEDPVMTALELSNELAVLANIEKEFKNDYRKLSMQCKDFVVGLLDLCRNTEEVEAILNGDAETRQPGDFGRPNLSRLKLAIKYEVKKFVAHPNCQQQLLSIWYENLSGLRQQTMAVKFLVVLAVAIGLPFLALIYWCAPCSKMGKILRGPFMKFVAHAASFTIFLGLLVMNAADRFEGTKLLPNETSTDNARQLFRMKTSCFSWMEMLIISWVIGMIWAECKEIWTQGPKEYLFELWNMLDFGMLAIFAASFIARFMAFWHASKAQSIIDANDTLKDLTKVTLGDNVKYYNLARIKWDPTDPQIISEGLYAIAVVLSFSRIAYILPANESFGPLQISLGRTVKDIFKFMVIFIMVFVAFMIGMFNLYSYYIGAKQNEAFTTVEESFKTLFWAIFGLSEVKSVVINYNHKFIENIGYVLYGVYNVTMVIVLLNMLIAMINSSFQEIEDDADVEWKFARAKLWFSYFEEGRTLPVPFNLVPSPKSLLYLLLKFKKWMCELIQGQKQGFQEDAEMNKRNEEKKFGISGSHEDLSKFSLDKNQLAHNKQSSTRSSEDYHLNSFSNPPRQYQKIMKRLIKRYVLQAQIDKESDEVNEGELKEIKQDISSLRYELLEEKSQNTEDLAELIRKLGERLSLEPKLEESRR
TRPC4 block: inhibitors of mouse TRPC4 channel. Q9QUQ5. actives 0.39% (n = 300,000). HEK293 TRPC4beta/mu-opioid, DAMGO-evoked Fluo4 calcium flux; active compounds read low. B-score at 10 µM;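 active = B-score over 3 SD under the library average, no early fluorescence shift, positive overall ratio signal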
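Signal: kinetic Fluo4 fluorescence imaging of calcium influx. Material: stable TRPC4beta/mu-opioid receptor HEK293 cells. Probe or stimulus: DAMGO in two steps, submaximal then maximal.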
TRPC6 inhibitor: inhibitors of mouse TRPC6 channel; HEK293-TRPC6, membrane potential dye, ACh-evoked depolarization; active compounds read low; B-score at 10 µM; actives 1.1% (n = 310,000);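 active = B-score under library mean minus 3 SD, initial fluorescence not abnormally high, positive integrated signal ratio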;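 note: B-score derived from integrated fluorescence ratio over the kinetic read; more negative B-score means stronger inhibition of depolarization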
TRPC4 potent: allosterically enhances the mouse TRPC4 cation channel | HEK293 TRPC4beta/mu-opioid, DAMGO EC20, Fluo-4 Ca2+ flux; active compounds read high | actives 0.42% (n = 310,000) | B-score at 10 µM;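 active = B-score of calcium response area above 5 SD of library B-scores, with initial fluorescence ratio within 5 SD of library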;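 note: B-score of integrated fluorescence ratio over time as area under calcium response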
TRPC4 act: activators of mouse TRPC4 channel; AID 2237; actives 0.49% (n = 310,000); B-score at 10 µM; HEK293 TRPC4beta/mu-opioid, Fluo4 calcium fluorescence; active compounds read high; Q9QUQ5;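 active = B-score above 5 SD of library B-scores, and initial fluorescence ratio not above library mean plus 5 SD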;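 note: positive B-score marks a calcium rise read as TRPC4 activation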
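Material: HEK293 stable line with TRPC4beta plus mu-opioid receptor; technique: Fluo4 calcium-sensitive dye fluorescence, kinetic, 1 Hz baseline; timing: Fluo4 dye loading 45 min at room temperature, 110 s recording; controls: assay buffer as low control, maximal DAMGO as high control; read-out: integrated baseline-normalised fluorescence ratio, converted to per-well B score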
* = called active by the depositor; i = inactive. Rows were chosen to be rich in hits. Some 2.3% of all compounds tested hit in one or more screens of this group.

SMILES	TRPC6 act	TRPC4 block	TRPC6 inhibitor	TRPC4 potent	TRPC4 act
CC1CC(C)CN(CCCNC(=O)CCC(=O)N2CC(C)Oc3ccccc32)C1 (centres undefined)	i	i	i	i	53*
CC(=O)N1N=C(c2c(-c3ccccc3)c3cc(C)ccc3[nH]c2=O)CC1c1ccco1 (centres undefined)	i	i	i	24*	i
Cc1ccc(-c2nn(-c3ccccc3)cc2CSC(=N)N)cc1	i	i	i	i	68*
CCCn1c(=O)c2c(nc3n2CCS3)n(C)c1=O	i	i	i	i	i
COc1ccc(C2c3ccc(O)cc3Oc3ncn4nc(-c5cccnc5)nc4c32)cc1OC (centres undefined)	i	i	i	i	i
Cc1ccccc1Nc1nc(NCc2ccco2)c2ccccc2n1	i	-9*	-5.8*	i	49*
CCOc1cc(N2CCOCC2)c(OCC)cc1NC(=O)c1ccc2ccccc2n1	i	i	i	11*	i
CCCN(CCC)CCNC(=O)c1cc2c(=O)n(C)c3ccccc3c2n1C	i	i	i	13*	i
CCn1c(Cc2ccccc2)nnc1SCC(=O)Nc1ccccc1O	i	i	i	i	i
Cn1c2c(c(=O)n(C)c1=O)C(C(F)(F)F)(C(F)(F)F)N=C(CCC1CCCCC1)N2	i	i	i	11*	i
O=[N+]([O-])c1cccc(NC(=S)N2CCN(c3ccccn3)CC2)c1	i	i	i	i	i
Clc1ccc(OCCCn2cncn2)cc1Cl	i	i	i	i	i
CC(C)n1c(SCC(N)=O)nc2c1c(=O)n(C)c(=O)n2C	i	i	i	i	i
COC(CNC(=O)c1ccc2c(c1)ncn2-c1cccc(F)c1)OC	i	i	i	i	i
Cc1cc(N2CCCCC2)nc2ccccc12	i	-6*	i	i	i
O=C(O)COc1ccc(C(NC(=O)c2c(F)cccc2F)NC(=O)c2c(F)cccc2F)cc1	i	i	i	i	i
O=C(N/N=C\C=C\c1ccc2c(c1)OCO2)C1COc2cc3ccccc3cc2O1 (centres undefined)	i	i	i	12*	i
CCOC(=O)C1(CCc2ccccc2)CCN(Cc2ccn[nH]2)CC1	i	-6*	i	i	i
CCOc1ccc(N2C(=O)CC(N3CCN(C4CCc5ccccc5C4)CC3)C2=O)cc1 (centres undefined)	i	i	i	14*	i
Cc1cccc(-c2nnc(SCc3nc4ccccc4[nH]3)n2Cc2ccco2)c1	i	-7*	i	i	i
COc1ccc(C(=O)NCCc2nnc3ccc(SCC(=O)N4CCCCC4)nn23)cc1	i	i	i	i	i
Cc1c(C(=O)N2CCCC2)oc2c1-c1nn(CC(=O)NCCCN3CCCCC3)cc1CC2	i	i	i	11*	i
Cc1ccc(S(=O)(=O)NCCC(=O)NCC(c2ccco2)N2CCCCC2)cc1C (centres undefined)	i	-6*	i	i	72*
Nc1ccc(Oc2ccccc2-c2ccccc2)cc1	i	i	i	14*	i
CCn1c(NCc2ccco2)nc2ccccc21	i	i	i	54*	i
SMILES	TRPC6 act	TRPC4 block	TRPC6 inhibitor	TRPC4 potent	TRPC4 act
CCOC(=O)Cn1c(=O)oc2cc(S(=O)(=O)Nc3ccc(F)cc3)ccc21	i	i	i	i	47*
Cc1sc2ncnc(NCC3(N4CCOCC4)CCCCC3)c2c1C	i	i	i	i	i
COc1ccc(S(=O)(=O)Nc2cccc(N(C)S(C)(=O)=O)c2)cc1Br	i	i	i	i	i
CCN1C(=O)/C(=C/C=C2/Sc3ccccc3N2CCO)SC1=S	i	i	i	i	i
CCOc1cc(Cl)c(NC(=O)CC)cc1OCC	i	i	i	i	i
Cc1[nH]c2ccccc2c1SCCN	i	i	i	i	i
COc1ccccc1-c1cc(-c2ccccc2)nc(=O)[nH]1	i	i	i	21*	i
COc1ccc(-c2nc(CS(=O)(=O)CC(=O)NCc3ccc(F)cc3)c(C)o2)cc1	i	i	i	i	i
CCOc1cc(/C=N/NC(=O)c2ccc(CN3CCOCC3)cc2)ccc1OC	i	i	i	i	i
CCn1nc([N+](=O)[O-])c(C(C#N)c2nc3cc(C(F)(F)F)ccc3s2)c(Cl)c1=O (centres undefined)	i	i	-11*	i	i
COc1ccc(-n2c3c(cc(C(=O)NCc4ccco4)c2=O)C(=O)CC(C)(C)C3)cc1	i	-7*	i	i	i
N=c1c(C(=O)NCCc2ccccc2)cc2c(=O)n3ccccc3nc2n1CC1CCCO1 (centres undefined)	i	i	-5.1*	i	i
Cc1cccc2cc(CN(CCCN(C)C)C(=S)NCCc3ccccc3)c(=O)[nH]c12	i	-6*	i	i	i
C=CCNCc1cccn1-c1sc2c(c1C#N)CCCC2	i	i	i	i	i
Cc1cc(Br)ccc1SCC(=O)OCC(=O)NCc1ccco1	i	i	i	i	i
CC1(C)CC(=O)C(C=NCCN2CCN(C3CC(=O)N(c4cccc(Br)c4)C3=O)CC2)=C(O)C1 (centres undefined)	i	i	i	29*	i
CCCN1CCC(N(CCc2ccccc2)Cc2ccccc2)CC1	i	i	i	i	i
Cc1ccc(-n2cc(CN3CCC(O)(c4ccccn4)CC3)c(-c3ccc(F)cc3)n2)cc1	i	i	i	i	77*
Cc1cccn2c(=O)c3cc(C(=O)N(C)C)n(C)c3nc12	i	i	i	25*	i
CN1CCN(CC(=O)N2c3ccccc3Sc3ccccc32)CC1	i	i	i	i	i
Cc1ccc(OCC(O)CN2CCOCC2)cc1C (centres undefined)	i	i	i	i	i
O=C(/C=C/c1ccccc1)NC(=S)NNC(=O)Cc1cccs1	i	i	i	i	i
COc1cccc(CNC(=O)C2CCN(Cc3cnn(-c4ccccc4)c3-n3cccc3)CC2)c1	i	i	i	i	44*
